Active and inactive are the calls of the source.
Columns and labels:
HeLa [1] = experiment: Cytotoxicity against human HeLa cells after 72 hrs by MTT assay; format: functional, cell-based
Outline: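 HeLa cells exposed to compound for 72 h, then incubated 2 h at 37 °C with 0.5 mg/mL MTT. Formazan dissolved in 90% 2-propanol with DMSO. IC50 read from the concentration–response.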

HeLa [2] = experiment: Inhibition of PMA-induced NF-kappaB activation in human HeLa cells at 16 uM after 7 hrs by IL6/luciferase reporter gene assay; format: cell-based
Outline: (§1)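 HeLa cells stably transfected with an IL-6 promoter–luciferase reporter, stimulated with PMA (50 ng/mL final) for 7 h in the presence of compound. Luminescence given as % of RLU of the PMA-stimulated control, mean of three experiments. Active if ≥30% of positive control. Unstimulated cells served as negative control.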

HeLa [3] = experiment: Inhibition of PMA-induced NF-kappaB activation in human HeLa cells at 8 uM after 7 hrs by IL6/luciferase reporter gene assay; format: cell-based; outline: as §1
HeLa [4] = experiment: Inhibition of PMA-induced NF-kappaB activation in human HeLa cells at 4 uM after 7 hrs by IL6/luciferase reporter gene assay relative to untreated control; format: cell-based; design: scale not given: the % may be the effect or the level left; outline: as §1
HeLa [5] = experiment: Inhibition of PMA-induced NF-kappaB activation in human HeLa cells at 2 uM after 7 hrs by IL6/luciferase reporter gene assay relative to untreated control; format: cell-based; design: scale not given: the % may be the effect or the level left; outline: as §1
Jurkat [6] = experiment: Inhibition of TNF-alpha-induced NF-kappaB activation in human Jurkat 5.1 cells preincubated for 30 mins measured after 6 hrs by HIV1-LTR luciferase assay; format: cell-based
Outline: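 5.1 cells preincubated with compound (5, 10, 20 µM) for 30 min, then stimulated with TNF (2 ng/mL) for 6 h. Lysis in Tris phosphate pH 7.8 buffer with Triton X-100. Luciferase read after subtracting lysis-buffer background and normalised to Bradford protein (RLU/µg). Result expressed as fold induction, mean of three experiments.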

Homo sapiens = species on record: Homo sapiens; experiment: Inhibition of NF-kappaB activation in human HeLa-Tet-On cells assessed as inhibition of doxycyclin-induced HIV1-LTR transactivation at 5 uM after 6 hrs by luciferase reporter gene assay; format: cell-based
Outline: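 HeLa-Tet-On-Luc cells seeded at 5 × 10^5 cells/mL the day before, then stimulated with doxycycline (2 µg/mL) with or without compound for 6 h. Cells washed in PBS and lysed, and luciferase activity measured.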

Jurkat [7] = experiment: Induction of apoptosis in human Jurkat T cells assessed as sub-G0/G1 fraction at 1 uM after 6 hrs by flow cytometry; format: functional
Outline: (§2)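 Jurkat cells (10^6) grown in RPMI 1640 with 10% heat-inactivated FBS, 2 mM glutamine, penicillin and streptomycin, then treated 6 or 24 h. Cells fixed in 70% ethanol for 24 h at 4 °C, washed in PBS with 4% glucose, treated with RNase A (50 U/mL) and stained with PI (20 µg/mL) for 1 h at room temperature. Subdiploid (sub-G0/G1) percentage measured by flow cytometry.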

Jurkat [8] = experiment: Induction of apoptosis in human Jurkat T cells assessed as sub-G0/G1 fraction at 10 uM after 6 hrs by flow cytometry; format: functional; outline: as §2
Jurkat [9] = experiment: Induction of apoptosis in human Jurkat T cells assessed as sub-G0/G1 fraction at 20 uM after 6 hrs by flow cytometry; format: functional; outline: as §2
Jurkat [10] = experiment: Induction of apoptosis in human Jurkat T cells assessed as sub-G0/G1 fraction at 1 uM after 24 hrs by flow cytometry; format: functional; outline: as §2
Jurkat [11] = experiment: Induction of apoptosis in human Jurkat T cells assessed as sub-G0/G1 fraction at 10 uM after 24 hrs by flow cytometry; format: functional; outline: as §2
Jurkat [12] = experiment: Induction of apoptosis in human Jurkat T cells assessed as sub-G0/G1 fraction at 20 uM after 24 hrs by flow cytometry; format: functional; outline: as §2
HeLa [13] = experiment: Cytotoxicity against human HeLa cells at 100 uM; format: functional, cell-based
HeLa [14] = experiment: Cytotoxicity against human HeLa cells after 7 hrs; format: functional, cell-based
Outline: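 HeLa cells stably carrying an IL-6 promoter–luciferase reporter, exposed to compound with PMA (50 ng/mL final) for 7 h. Toxicity judged visually at 40× magnification from changes in cell morphology.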

HeLa [15] = experiment: Cytotoxicity against human HeLa cells at 100 ug/mL

C[C@@]12C[C@H]3OC(=O)[C@@H]1CO[C@]14O[C@]5([C@H]2C1=O)[C@@](O)(CC[C@H]1[C@H]4C[C@H]2O[C@]24CC=CC(=O)[C@]14C)C(=O)O[C@@]35C [PHYSALIN F]
IC50 (HeLa [1]): 2 µM | Activity (HeLa [2]): Active | Activity (HeLa [3]): Active | Activity (HeLa [4]): 7% | Activity (HeLa [5]): 20% | Activity (Jurkat [6]): Dose-dependent effect | Activity (Homo sapiens): inactive | Activity (Jurkat [7]): 2.71% | Activity (Jurkat [8]): 2.07% | Activity (Jurkat [9]): 1.64% | Activity (Jurkat [10]): 50.2% | Activity (Jurkat [11]): 58.2% | Activity (Jurkat [12]): 64.6% | Activity (HeLa [13]): Toxic | Activity (HeLa [14]): Not toxic

C[C@@]12C[C@H]3OC(=O)[C@@H]1CO[C@@]14O[C@]5([C@H]2C1=O)[C@@](O)(CC[C@H]1[C@H]4C[C@@H](O)[C@@]2(O)CC=CC(=O)[C@]12C)C(=O)O[C@@]35C
Activity (HeLa [13]): Not toxic

C[C@]12C(=O)C=CCC1=CC[C@@H]1[C@@H]2CC[C@]2(O)C(=O)O[C@@]3(C)[C@H]4C[C@]5(C)[C@@H](CO[C@@]16O[C@@]32[C@H]5C6=O)C(=O)O4 [PHYSALIN B]
IC50 (HeLa [1]): 2 µM | Activity (HeLa [2]): Active | Activity (HeLa [3]): Active | Activity (Jurkat [7]): 1.83% | Activity (Jurkat [8]): 2.08% | Activity (Jurkat [9]): 2.08% | Activity (Jurkat [10]): 6.27% | Activity (Jurkat [11]): 49.7% | Activity (Jurkat [12]): 50% | Activity (HeLa [14]): Not toxic | Activity (HeLa [15]): Toxic
